These results are taken from ChEMBL document CHEMBL1142002, “Design, synthesis and biological evaluation of novel bicyclic beta-lactams as potential antimalarials” (Bioorg Med Chem Lett, 2005).

For assay [1], the system named is Plasmodium falciparum. In words: (§1) In vitro antimalarial activity for chloroquine-resistant Plasmodium falciparum in schizont maturation assay. Format: functional. In short, it runs like this:
(§2)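 P. falciparum (lab chloroquine-sensitive strains; resistant field isolate from Jagadalpur patients) in O+ human RBCs, RPMI 1640 + 10% human serum, 37 °C, 5% CO2; sorbitol-synchronized rings at 2% in erythrocytes. Double dilutions, duplicate wells, 24 h. Giemsa smears: mature schizonts counted among 200 asexual parasites; inhibition = (1 − Nt/Nc) × 100.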

Assay [2] relates to Plasmodium falciparum. In words: (§3) In vitro antimalarial activity for chloroquine-sensitive Plasmodium falciparum in schizont maturation assay. The class given is functional, organism-based. The method, boiled down: as §2
Assay [3] deals with Plasmodium falciparum. The description is as §3. The class given is functional. The method, boiled down:
(§4)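 Chloroquine-sensitive P. falciparum, sorbitol-synchronized ring stages, cultured in O+ human RBCs in RPMI 1640 with 10% human serum at 37 °C under 5% CO2. Duplicate wells held erythrocytes at 2% ring-stage parasitaemia across double dilutions of compound. After 24 h, Giemsa smears were scored for mature schizonts among 200 asexual parasites. Inhibition was calculated as (1 − Nt/Nc)×100 against medium-only controls.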

The subject of assay [4] is Plasmodium falciparum. The assay is described as §1. Format: functional, organism-based. In short, it runs like this:
as §2

Assay [5] relates to Plasmodium falciparum. In words: In vitro antimalarial activity as schizont maturation against drug-sensitive Plasmodium falciparum. The class given is functional. In short, it runs like this: as §4
The test system of assay [6] is Plasmodium falciparum. In words: In vitro antimalarial activity as schizont maturation against drug-resistant Plasmodium falciparum. Format: functional. In short, it runs like this:
as §2

For `O=C1NC2CCCC12` (stereo unspecified), the figures for the 90% effect concentration (IC90) in assay [1] and in assay [3] were 34.5 µM and 31.9 µM, respectively. In addition, the concentration for an effect of 99% (IC99) (in general, the concentration at which the effect reaches the 99% level) in assay [1] is 48.7 µM; in assay [3] it was 42.2 µM. Also, the IC50 (commonly the concentration at which inhibition is half-maximal) stood at 13.5 µM in assay [2] and 12.4 µM in assay [4].
Consider `O=C1C2CC=CC=CC2N1Cc1ccccc1` (stereo unspecified), for which the IC90 (in general, the concentration needed for an effect of 90%) in assay [1] was 2.9 µM; in assay [3] it was 2.8 µM. Further, the 99% effect concentration (IC99) in assay [1] worked out at 3.3 µM; in assay [3], 3.2 µM. Moreover, the IC50 in assay [2] and in assay [4] was 1.8 µM in each case.
Consider `O=C1NC2CCCCCCC12` (stereo unspecified), for which the concentration for an effect of 90% (IC90) in assay [1] was 33.9 µM; in assay [3], 33.7 µM. In addition, the 99% effect concentration (IC99) in assay [1] is 54.8 µM; in assay [3] it was 51.2 µM. The IC50 in assay [2] amounted to 8.1 µM; in assay [4] it was 8.4 µM.
In the case of `O=C1NC2CC/C=C\CCC12` (stereo unspecified), the results for the concentration for an effect of 90% (IC90) in assay [1] and in assay [3] were 26.1 µM and 25.4 µM, respectively. For the same compound, the IC99 in assay [1] was found to be 48.7 µM; in assay [3] it was 43.4 µM. Besides, the half-maximal inhibitory concentration (IC50) in assay [2] came out at 6.8 µM; in assay [4], 7.3 µM.
For `O=C1C2CCCCCCC2N1Cc1ccccc1` (stereo unspecified), the IC90 in assay [1] was determined as 19.4 µM; in assay [3] it was 18.8 µM. The concentration for an effect of 99% (IC99) in assay [1] amounted to 27.4 µM; in assay [3], 25.2 µM. The results for the IC50 in assay [2] and in assay [4] were 8.1 µM and 7.9 µM, respectively.
Consider `O=C1C2CCCC2N1Cc1ccccc1` (stereo unspecified), for which the IC90 is 12.4 µM in assay [1] and 11.2 µM in assay [3]. Besides, the IC99 in assay [1] came to 14.5 µM; in assay [3], 12.3 µM. The figures for the IC50 in assay [2] and in assay [4] were 6.5 µM and 7.4 µM, respectively.
`O=C1C2CC=CCC2N1Cc1ccccc1` (stereo unspecified): the IC90 in assay [1] was determined as 6.1 µM; in assay [3], 5.6 µM. For the same compound, the IC99 is 6.4 µM in assay [1] and 6.1 µM in assay [3]. Besides, the half-inhibitory concentration (IC50) in assay [2] came to 1.5 µM; in assay [4] it was 1.6 µM.
Regarding `O=C1NC2CC=CCC12` (stereo unspecified), the IC90 in assay [1] was determined as 21.2 µM; in assay [3] it was 19.3 µM. For the same compound, the figures for the IC99 in assay [1] and in assay [3] were 25.3 µM and 23.2 µM, respectively. In addition, the IC50 stood at 9.1 µM in assay [2] and 8.7 µM in assay [4].
For the compound `O=C1NC2C=CC=CCC12` (stereo unspecified), in assay [1], the IC90 stood at 15.4 µM and the concentration for an effect of 99% (IC99) was 24.8 µM. Also, in assay [3], it took 14.5 µM to reach the 90% level (IC90) and the concentration for an effect of 99% (IC99) turned out to be 20.1 µM. For the same compound, half-maximal inhibition in assay [4] (IC50) was put at 4.6 µM.
In the case of `O=C1C2CC/C=C\CCC2N1Cc1ccccc1` (stereo unspecified), the 90% effect concentration (IC90) in assay [1] turned out to be 11.4 µM; in assay [3] it was 10.7 µM. The values for the IC99 in assay [1] and in assay [3] were 14.5 µM and 13.3 µM, respectively. Besides, the half-maximal inhibitory concentration (IC50) in assay [2] came out at 5.4 µM; in assay [4], 5.8 µM.
As to `CCN(CC)CCCC(C)Nc1ccnc2cc(Cl)ccc12` (stereo unspecified) [CHLOROQUINE], the values for the 90% effect concentration (IC90) in assay [5] and in assay [6] were 50 nM and 500 nM, respectively.
